Test [1] deals with T1, Peroxisome proliferator-activated receptor delta (Homo sapiens, UniProt Q03181).
T1 sequence (Q03181 whole entry): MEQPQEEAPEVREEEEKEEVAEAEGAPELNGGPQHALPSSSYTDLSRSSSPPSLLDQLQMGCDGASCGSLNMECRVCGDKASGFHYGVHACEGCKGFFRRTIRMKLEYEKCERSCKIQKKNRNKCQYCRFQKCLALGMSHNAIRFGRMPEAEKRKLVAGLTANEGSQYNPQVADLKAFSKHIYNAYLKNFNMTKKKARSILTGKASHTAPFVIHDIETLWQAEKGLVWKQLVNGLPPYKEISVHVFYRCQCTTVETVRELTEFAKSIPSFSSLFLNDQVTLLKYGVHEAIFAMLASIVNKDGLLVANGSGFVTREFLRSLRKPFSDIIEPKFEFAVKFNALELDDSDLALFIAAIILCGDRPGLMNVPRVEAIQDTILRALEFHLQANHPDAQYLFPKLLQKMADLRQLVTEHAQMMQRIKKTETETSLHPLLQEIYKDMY
Description: Agonist activity at human PPARdelta-LBD expressed in CV1 cells co-transfected with Gal4 after 40 hrs by luciferase based transactivation assay. The format is functional, cell-based, CV-1.

The target in test [2] is T2, Peroxisome proliferator-activated receptor alpha (Homo sapiens, UniProt Q07869).
T2 sequence (Q07869 whole entry): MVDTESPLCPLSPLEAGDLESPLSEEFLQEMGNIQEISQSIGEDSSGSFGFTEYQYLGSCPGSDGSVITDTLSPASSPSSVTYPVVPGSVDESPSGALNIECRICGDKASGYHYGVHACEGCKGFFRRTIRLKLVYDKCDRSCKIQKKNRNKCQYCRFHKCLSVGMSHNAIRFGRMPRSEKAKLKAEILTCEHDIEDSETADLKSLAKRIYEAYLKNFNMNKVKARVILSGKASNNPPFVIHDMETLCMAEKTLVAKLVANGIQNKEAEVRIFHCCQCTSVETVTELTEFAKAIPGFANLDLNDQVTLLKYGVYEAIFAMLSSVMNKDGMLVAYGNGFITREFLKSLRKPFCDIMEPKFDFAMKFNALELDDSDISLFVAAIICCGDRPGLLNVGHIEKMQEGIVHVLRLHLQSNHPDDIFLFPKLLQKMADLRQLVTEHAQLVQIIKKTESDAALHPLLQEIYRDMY
Description: Agonist activity at human PPARalpha-LBD expressed in CV1 cells co-transfected with Gal4 after 40 hrs by luciferase based transactivation assay. The format is functional, cell-based, CV-1.

Test [3] has as its target T3, Peroxisome proliferator-activated receptor gamma (Homo sapiens, UniProt P37231).
T3 sequence (P37231 whole entry): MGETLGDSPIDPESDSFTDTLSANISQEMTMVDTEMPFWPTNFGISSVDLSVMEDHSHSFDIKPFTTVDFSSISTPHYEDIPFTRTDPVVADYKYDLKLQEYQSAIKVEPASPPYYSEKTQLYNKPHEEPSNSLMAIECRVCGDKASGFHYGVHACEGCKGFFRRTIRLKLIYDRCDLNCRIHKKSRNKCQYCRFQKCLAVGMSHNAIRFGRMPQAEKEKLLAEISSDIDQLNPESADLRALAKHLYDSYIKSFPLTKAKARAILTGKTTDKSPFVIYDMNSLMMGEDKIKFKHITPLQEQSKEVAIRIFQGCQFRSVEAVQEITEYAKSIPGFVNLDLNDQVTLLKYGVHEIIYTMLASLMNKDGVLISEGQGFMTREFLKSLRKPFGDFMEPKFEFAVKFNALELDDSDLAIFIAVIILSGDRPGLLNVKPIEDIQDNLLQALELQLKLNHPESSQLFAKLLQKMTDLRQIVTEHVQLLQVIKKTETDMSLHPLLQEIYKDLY
Format: functional, cell-based, CV-1.

For test [4], the species on record is Rattus norvegicus. Briefly: Induction of oligodendrocyte precursor cell differentiation isolated from Wistar rat fetal brain cortex at 0.1 uM after 3 days by anti O1-antibody immunostaining method. The format is functional.
The species named for test [5] is Rattus norvegicus. Briefly: Induction of oligodendrocyte precursor cell differentiation isolated from Wistar rat fetal brain cortex at 0.03 uM after 3 days by anti O1-antibody immunostaining method. The format is functional.
The species entered for test [6] is Rattus norvegicus. Description: Induction of oligodendrocyte precursor cell differentiation isolated from Wistar rat fetal brain cortex at 0.01 uM after 3 days by anti O1-antibody immunostaining method. Format: functional. In a few lines: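 Primary mixed cultures from fetal Wistar rat cortex, with OPCs enriched on a Percoll gradient. Cells seeded at 1 × 10⁴/cover glass and cultured 4 days at 37 °C, 5% CO₂, then exposed to compound in DMSO (0.01% final) for 3 days; vehicle control 0.01% DMSO. Anti-O1 immunostaining, random images; stained area measured and given relative to control mean (100%).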

The term EC50 denotes the concentration at which the effect is half-maximal. Lower therefore signals a more potent agent.

SMILES strings stand for the structures. Activity calls are given as the source filed them. The rule behind the calls is not given here.

In the case of `CCCCCCc1oc(-c2ccccc2Cl)nc1CCc1noc2cc(OC(C)(C)C(=O)O)ccc12`, the EC50 in test [1] came out at 2 µM; in test [2] it was 2.3 µM; in test [3], 5.9 µM.

Take `Cc1oc(-c2ccccc2)nc1CCc1noc2cc(OC(C)(C)C(=O)O)ccc12`: the half-maximal effective concentration (EC50) in test [1] came out at 14.9 µM; in test [2], 12.9 µM; in test [3], 20.8 µM.

Regarding `Cc1cc2c(CCc3nc(-c4ccc(Cl)cc4Cl)oc3C(C)C)noc2cc1OCC(=O)O`, in the test filed under Rattus norvegicus [4], the result was Active.

Regarding `Cc1cc(SCc2sc(-c3ccc(C(F)(F)F)cc3)nc2C)ccc1OCC(=O)O`, the result in the test listed under Rattus norvegicus [4], in the test listed under Rattus norvegicus [5] and in the test listed under Rattus norvegicus [6] was Active.

With `CC(C)(Oc1ccc2c(CCc3nc(-c4ccccc4Cl)oc3C(C)(C)C)noc2c1)C(=O)O`, the EC50 in test [1], in test [2] and in test [3] was above 10 µM each time.

For the compound `CC(C)c1oc(-c2ccccc2O)nc1CCc1noc2cc(OC(C)(C)C(=O)O)ccc12`, the EC50 in test [1] came to 0.9 µM; in test [2] it was 10.4 µM; in test [3], 14.6 µM.

On to `CC(C)c1oc(-c2ccc(C(C)(C)C)cc2)nc1CCc1noc2cc(OC(C)(C)C(=O)O)ccc12`, for which the EC50 in test [1] is 1.2 µM; in test [2], 2.9 µM; in test [3], 1 µM.

For `CC(C)c1oc(-c2ccc(Cl)cc2Cl)nc1CCc1noc2cc(OC(C)(C)C(=O)O)ccc12`, the EC50 amounted to 0.1 µM in test [1], 8.6 µM in test [2] and 26.3 µM in test [3].

Take `CC(C)c1oc(-c2ccccc2Cl)nc1CCc1noc2cc(OC(C)(C)C(=O)O)ccc12`: the EC50 was determined as 1.3 µM in test [1], 34.1 µM in test [2] and 31.1 µM in test [3].

Turning to `CCCCc1ccc(-c2nc(CCc3noc4cc(OC(C)(C)C(=O)O)ccc34)c(C(C)C)o2)cc1`, the EC50 was found to be 0.7 µM in test [1], 3.3 µM in test [2] and 2.6 µM in test [3].

For the compound `Cc1cc2c(CCc3sc(-c4ccc(C(F)(F)F)cc4)nc3C(C)C)noc2cc1OC(C)(C)C(=O)O`, the results for the half-maximal effective concentration (EC50) in test [1], in test [2] and in test [3] were 0.011 µM, 0.2 µM and 0.91 µM, respectively. In addition, the result in the test filed under Rattus norvegicus [4], in the test filed under Rattus norvegicus [5] and in the test listed under Rattus norvegicus [6] was Active.

On to `CC(C)c1oc(-c2c(Cl)cccc2Cl)nc1CCc1noc2cc(OC(C)(C)C(=O)O)ccc12`, for which the EC50 in test [1], in test [2] and in test [3] was above 10 µM throughout.

The compound `COc1ccc(CC2SC(=O)NC2=O)cc1C(=O)NCc1ccc(C(F)(F)F)cc1` (centres undefined) returned an EC50 in test [1] above 10 µM. The outcome in the test filed under Rattus norvegicus [4] was inactive.

Take `CCc1oc(-c2ccccc2)nc1CCc1noc2cc(OC(C)(C)C(=O)O)ccc12`: the EC50 was 6.7 µM in test [1], 14.7 µM in test [2] and 25.1 µM in test [3].

Take `CC(C)c1nc(-c2ccc(C(F)(F)F)cc2)sc1CCc1noc2cc(OC(C)(C)C(=O)O)ccc12`: the values for the EC50 in test [1], in test [2] and in test [3] were 0.021 µM, 0.83 µM and 5.1 µM, respectively.

With `CC(C)c1oc(-c2ccccc2C(F)(F)F)nc1CCc1noc2cc(OC(C)(C)C(=O)O)ccc12`, the half-maximal effective concentration (EC50) in test [1], in test [2] and in test [3] was above 10 µM in each case.

Take `CCCc1oc(-c2ccccc2)nc1CCc1noc2cc(OC(C)(C)C(=O)O)ccc12`: the EC50 in test [1] came out at 9.8 µM; in test [2] it was 13.2 µM; in test [3] it was 19.1 µM.

For `CCCc1oc(-c2ccccc2Cl)nc1CCc1noc2cc(OC(C)(C)C(=O)O)ccc12`, the concentration for a half-maximal effect (EC50) came to 5.4 µM in test [1], 13.9 µM in test [2] and 26.4 µM in test [3].

(Values after ChEMBL document CHEMBL1777685, “Biological evaluation of novel benzisoxazole derivatives as PPARδ agonists” (Bioorg Med Chem, 2011).)
